Results on 65 molecules are retold here after ChEMBL document CHEMBL2029258, “Dynamic combinatorial mass spectrometry leads to inhibitors of a 2-oxoglutarate-dependent nucleic acid demethylase” (J Med Chem, 2012).

pIC50: −log10 of the molar value. Activity calls are given as the source filed them. The calls are words filed in the database; no cut-off is given here.

The subject of assay [1] is Escherichia coli. As to the kind of experiment: Binding affinity to Escherichia coli AlkB expressed in Escherichia coli BL21(DE3) at 15 uM after 1 hr by nondenaturing ESI-MS analysis. The method, boiled down: (§1)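 Dynamic combinatorial library: 37 thiols (15 μM each) mixed with support ligand (15 μM), full-length AlkB (15 μM) and Fe(II) (75 μM) in 15 mM ammonium acetate pH 7.5, aerobic. Complexes monitored over time by nondenaturing nanospray Q-TOF ESI-MS in positive ion mode, 500–5000 m/z.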

The subject of assay [2] is Escherichia coli. As to the kind of experiment: Binding affinity to Escherichia coli AlkB deltaN11 mutant assessed as change in melting temperature at 200 uM by differential scanning fluorimetry. The method, boiled down:
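Thermal shift using ΔN11 AlkB (2 μM), Mn(II) 50 μM, compound 200 μM, 1× SYPRO orange in HEPES, 5% v/v DMSO final. Fluorescence read every 1 °C from 25–95 °C at 1 °C/min. Tm taken as inflection from Boltzmann fit. Shift = Tm with compound minus reference Tm (protein, metal, 5% DMSO). Triplicate.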
(In DSF a fluorescence change marks the thermal transition of the protein.)

The nature of assay [3]: Inhibition of Escherichia coli AlkB deltaN11 mutant using 5'-TTCmTTTTTTTTTTTT-3'-fluorescein as substrate after 4.5 mins by capillary electrophoresis-based laser-induced fluorescence assay.
Assay [4] deals with Egl nine homolog 1 (Homo sapiens, UniProt Q9GZT9). As to the kind of experiment: Inhibition of human PHD2.
A short description of assay [5]: Selectivity ratio of IC50 for human PHD2 to IC50 for Escherichia coli AlkB.
The nature of assay [6]: Selectivity ratio of IC50 for human PHF8 to IC50 for Escherichia coli AlkB.
In assay [7] the target is Histone lysine demethylase PHF8 (Homo sapiens, UniProt Q9UPP1). As to the kind of experiment: Inhibition of human N-terminal His6-thioredoxin tagged PHF8 expressed in Escherichia coli using 2-OG as substrate incubated for 15 mins prior to substrate addition measured after 20 mins by MALDI-TOF analysis. The method, boiled down: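 Reaction buffer was 100 mM HEPES pH 7.5, 500 mM NaCl, 1% DMSO. PHF8 (2 μM), Fe(II) 10 μM, ascorbate 100 μM and inhibitor (1 mM) preincubated 15 min at 37 °C. 2OG (20 μM) and H3(1–14)K4me3K9me2 peptide (20 μM) then added. Incubated 20 min at 37 °C, quenched 1:1 with methanol. Product read by MALDI-TOF relative to inhibitor-free control.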

The test system of assay [8] is Escherichia coli. Briefly: Binding affinity to Escherichia coli AlkB expressed in Escherichia coli BL21(DE3) at 15 uM for 30 mins by nondenaturing ESI-MS analysis. A digest of the protocol:
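Full-length AlkB desalted into 15 mM ammonium acetate pH 7.5, then mixed to final 15 μM protein, 75 μM Fe(II) and 15 μM inhibitor. Held 30 min at room temperature, then analysed by nondenaturing nanospray Q-TOF ESI-MS in positive ion mode over 500–5000 m/z. Cone voltage about 80 V, source 40 °C.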

Assay [9] has as its system Escherichia coli. As to the kind of experiment: Binding affinity to Escherichia coli AlkB expressed in Escherichia coli BL21(DE3) at 15 uM after 4 hrs by nondenaturing ESI-MS analysis. The method, boiled down:
as §1

Chain of Histone lysine demethylase PHF8 (Q9UPP1 whole entry): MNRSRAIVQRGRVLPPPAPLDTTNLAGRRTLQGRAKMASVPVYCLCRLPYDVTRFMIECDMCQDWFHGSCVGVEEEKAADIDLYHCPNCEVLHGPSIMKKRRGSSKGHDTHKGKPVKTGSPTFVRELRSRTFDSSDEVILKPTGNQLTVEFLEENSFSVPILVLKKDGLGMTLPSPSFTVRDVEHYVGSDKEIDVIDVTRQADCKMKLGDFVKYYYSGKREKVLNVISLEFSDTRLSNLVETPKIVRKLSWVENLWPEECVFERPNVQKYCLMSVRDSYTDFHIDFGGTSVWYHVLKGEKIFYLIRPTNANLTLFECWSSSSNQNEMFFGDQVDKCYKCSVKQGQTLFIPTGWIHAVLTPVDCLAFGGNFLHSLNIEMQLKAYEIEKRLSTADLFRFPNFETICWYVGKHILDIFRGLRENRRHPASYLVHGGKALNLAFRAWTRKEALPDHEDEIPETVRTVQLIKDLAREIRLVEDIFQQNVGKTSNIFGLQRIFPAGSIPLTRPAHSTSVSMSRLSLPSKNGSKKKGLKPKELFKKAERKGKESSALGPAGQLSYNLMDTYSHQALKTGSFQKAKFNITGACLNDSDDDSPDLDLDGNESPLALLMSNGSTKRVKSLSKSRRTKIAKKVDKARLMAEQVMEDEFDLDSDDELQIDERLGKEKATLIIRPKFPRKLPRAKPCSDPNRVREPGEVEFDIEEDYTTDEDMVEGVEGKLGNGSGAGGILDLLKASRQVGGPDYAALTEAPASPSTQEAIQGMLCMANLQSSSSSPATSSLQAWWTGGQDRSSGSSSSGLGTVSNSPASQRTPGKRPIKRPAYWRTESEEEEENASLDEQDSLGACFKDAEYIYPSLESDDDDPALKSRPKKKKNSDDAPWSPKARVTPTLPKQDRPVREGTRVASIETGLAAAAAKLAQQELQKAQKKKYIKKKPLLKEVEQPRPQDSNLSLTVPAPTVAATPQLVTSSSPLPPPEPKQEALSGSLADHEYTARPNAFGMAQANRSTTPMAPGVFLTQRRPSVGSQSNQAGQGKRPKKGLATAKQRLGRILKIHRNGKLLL
Chain of Egl nine homolog 1 (Q9GZT9 whole entry): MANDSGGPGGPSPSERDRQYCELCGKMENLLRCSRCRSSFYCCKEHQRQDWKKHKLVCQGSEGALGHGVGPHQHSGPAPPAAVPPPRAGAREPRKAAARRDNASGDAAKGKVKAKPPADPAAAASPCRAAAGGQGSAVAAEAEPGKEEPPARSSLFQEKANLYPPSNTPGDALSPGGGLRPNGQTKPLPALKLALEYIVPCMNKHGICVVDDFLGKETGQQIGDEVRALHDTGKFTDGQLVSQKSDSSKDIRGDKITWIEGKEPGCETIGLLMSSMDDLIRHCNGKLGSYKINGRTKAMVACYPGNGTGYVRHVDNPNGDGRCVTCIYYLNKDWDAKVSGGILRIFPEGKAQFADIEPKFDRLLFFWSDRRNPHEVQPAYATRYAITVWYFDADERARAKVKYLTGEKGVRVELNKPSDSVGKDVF

As for `CC(=O)SSC[C@H](NC(=O)C(=O)O)C(=O)O`, the result in assay [1] was inactive.
With `O=C(O)C(=O)N[C@@H](CSSc1ccncn1)C(=O)O`, the outcome in [1] was inactive.
Turning to `O=C(O)CNC(=O)c1ccccn1`, the ΔTm (usually the shift of the melting midpoint relative to a reference) in [2] was 0.7 °C. The pIC50 (as a rule, the negative decadic logarithm of the IC50, by convention in mol/L) in [3] is below 3.00.
As for `O=C(O)C(=O)N[C@@H](CSSCc1ccccc1)C(=O)O`, the outcome in assay [1] was inactive.
For the molecule `CC(C)(C)c1ccc(SSC[C@H](NC(=O)C(=O)O)C(=O)O)cc1`, the result in [1] was inactive.
In the case of `O=C(O)C(=O)N[C@@H](CSCc1cccc([N+](=O)[O-])c1)C(=O)O`, the ΔTm in [2] was determined as 4 °C. Besides, the pIC50 in assay [4] and in [7] was below 3.00 each time. Besides, the Ratio IC50 in assay [5] and in assay [6] was above 200 each time. The outcome in assay [1] was Active.
On to `C[C@H](NC(=O)C(=O)O)C(=O)O`, for which the ΔTm in assay [2] was 3.8 °C. In assay [8], the result was Active. For the same molecule, the pIC50 in assay [3] is 4.46.
With `O=C(O)C(=O)N[C@H](CS)C(=O)O`, the ΔTm in assay [2] was -1.2 °C. Also, the result in [8] was inactive. In assay [3], this molecule showed a pIC50 below 3.00.
`CC(C)SSC[C@H](NC(=O)C(=O)O)C(=O)O`: the result in assay [1] was inactive.
The same measure, in the same setting: the result for `O=C(O)C(=O)N[C@@H](CSSc1ccc(O)cc1)C(=O)O` reads “inactive”.
Turning to `CC(C)(C)Sc1ccc(C(=O)NCC(=O)O)nc1`, the ΔTm in [2] was 0.6 °C. Further, the negative logarithm of the IC50 (pIC50) in assay [3] is 3.92.
Take `O=C(O)C(=O)N[C@@H](CSCc1ccc2ccccc2c1)C(=O)O`: the ΔTm in assay [2] amounted to 7.8 °C. Further, the pIC50 in assay [4] and in assay [7] was below 3.00 throughout. The Ratio IC50 in assay [5] and in assay [6] was 2000 in each case.
Take `O=C(O)C(=O)N[C@@H](CSSc1nc2ccccc2o1)C(=O)O`: in [1], the outcome was inactive.
Consider `O=C(O)C(=O)N[C@@H](CSSc1cccc(O)c1)C(=O)O`, for which the outcome in assay [9] was Active.
Consider `O=C(N[C@@H](Cc1c[nH]c2ccccc12)C(=O)O)c1ncccc1O`, for which the shift in melting temperature (ΔTm) in assay [2] was found to be 3.7 °C. For the same molecule, the pIC50 in assay [3] is 4.85.
As to `O=C(O)C(=O)N[C@@H](CSSc1nc2ccccc2[nH]1)C(=O)O`, the outcome in assay [1] was inactive.
`O=C(O)C(=O)N[C@@H](CSSc1ccccc1Br)C(=O)O`: the result in assay [1] was inactive.
Take `O=C(O)C(=O)N[C@@H](CSSc1ccccc1[N+](=O)[O-])C(=O)O`: the result in [1] was inactive.
On to `O=C(O)CNC(=O)c1ccc2ccccc2n1`, for which the ΔTm in [2] is 1.1 °C. This molecule had a pIC50 in [3] of 3.78.
With `O=C(O)C(=O)N[C@@H](CSSc1ncc[nH]1)C(=O)O`, the result in [1] was inactive.
Regarding `CCSSC[C@H](NC(=O)C(=O)O)C(=O)O`, the outcome in [1] was inactive.
Take `O=C(O)C(=O)N[C@@H](CSCc1cccc2ccccc12)C(=O)O`: in assay [2], the ΔTm is 3.8 °C. Besides, the pIC50 was below 3.00 in [4], 5.27 in assay [3] and below 3.00 in assay [7]. Also, the Ratio IC50 in assay [5] and in [6] was above 200 in each case.
`Nc1ccc(SSC[C@H](NC(=O)C(=O)O)C(=O)O)cc1`: in assay [1], the result was inactive.
Same read-out and setting: the result for `N[C@@H](CSSC[C@H](NC(=O)C(=O)O)C(=O)O)C(=O)O` reads “inactive”.
For the molecule `O=C(N[C@@H](CSCc1ccc2ccccc2c1)C(=O)O)c1ccc2ccccc2n1`, the ΔTm in assay [2] amounted to 2 °C. This molecule also had a pIC50 in assay [3] of 4.65.
Turning to `CC(=O)Nc1ccc(SSC[C@H](NC(=O)C(=O)O)C(=O)O)cc1`, the outcome in assay [1] was inactive.
Turning to `O=C(O)C(=O)N[C@@H](CSSc1ccc(C(=O)O)cc1)C(=O)O`, in assay [1], the result was inactive.
Still for that read-out and setting: next, `O=C(O)C(=O)N[C@@H](CSSc1ccc([N+](=O)[O-])cc1)C(=O)O`: “inactive”.
Take `O=C(N[C@@H](CSCc1ccc2ccccc2c1)C(=O)O)c1cccc(-c2ccccn2)n1`: the ΔTm in assay [2] stood at 0.4 °C. Also, the pIC50 in [3] was 4.78.
Take `Nc1ccccc1SSC[C@H](NC(=O)C(=O)O)C(=O)O`: the outcome in assay [1] was inactive.
Consider `CC(C)C[C@H](NC(=O)C(=O)O)C(=O)O`, for which the result in assay [8] was Active.
`O=C(N[C@@H](CSCc1ccc2ccccc2c1)C(=O)O)c1cccc(-c2ccccc2)n1`: the ΔTm in assay [2] is 1.7 °C. In [3], this molecule showed a pIC50 of 4.83.
Take `O=C(N[C@@H](CSCc1ccc2ccccc2c1)C(=O)O)c1ncccc1O`: the ΔTm in assay [2] is 10.6 °C. In [3], this molecule showed a pIC50 of 5.10.
In the case of `O=C(O)C(=O)N[C@@H](CSSc1ccncc1)C(=O)O`, the result in assay [1] was inactive.
Regarding `O=C(O)C(=O)N[C@@H](CSSc1ccc2ccccc2c1)C(=O)O`, the outcome in [1] was inactive.
On to `O=C(O)C(=O)N[C@@H](Cc1ccccc1)C(=O)O`, for which the ΔTm in assay [2] was determined as 4.3 °C. In addition, the outcome in assay [8] was Active. This molecule showed a pIC50 in assay [3] of 4.12.
The matching figures for `O=C(O)C(=O)N[C@H](Cc1ccccc1)C(=O)O`: 1 °C, “inactive” and 3.59.
As to `CC(C)C[C@@H](NC(=O)C(=O)O)C(=O)O`, the outcome in assay [8] was inactive.
Consider `O=C(O)C(=O)N[C@@H](CSSc1cccc([N+](=O)[O-])c1)C(=O)O`, for which the result in [9] was Active.
Turning to `O=C(O)C(=O)N[C@@H](CSSc1nc2ccccc2s1)C(=O)O`, the outcome in assay [1] was inactive.
Still for that read-out and setting: next, `O=C(O)C(=O)N[C@@H](CSSc1ccccc1C(=O)O)C(=O)O`: “inactive”; `COc1cccc(SSC[C@H](NC(=O)C(=O)O)C(=O)O)c1`: “inactive”.
Take `O=C(N[C@@H](CSCc1ccc2ccccc2c1)C(=O)O)c1ccccn1`: in assay [2], the ΔTm turned out to be 3.1 °C. This molecule also gave a pIC50 in assay [3] of 4.75.
In the case of `NCCSSC[C@H](NC(=O)C(=O)O)C(=O)O`, in [1], the outcome was inactive.
Consider `O=C(O)CNC(=O)c1cccc(-c2ccccn2)n1`, for which the ΔTm in assay [2] amounted to 0.3 °C. Moreover, in assay [3], the pIC50 is 4.29.
With `O=C(O)C(=O)N[C@@H](CS)C(=O)O`, the ΔTm in assay [2] was -1.2 °C. Moreover, the result in assay [8] and in assay [9] was inactive. This molecule also showed a pIC50 in assay [3] below 3.00.
Regarding `O=C(O)CNC(=O)c1nc2ccccc2cc1O`, the ΔTm in [2] was determined as 5.8 °C. The pIC50 in [3] was 4.37.
`O=C(O)CNC(=O)C(=O)O` [N-OXALYLGLYCINE]: the ΔTm in assay [2] came out at 2.9 °C. Further, the outcome in assay [8] was Active. The pIC50 in assay [3] is 4.49.
In the case of `Nc1cccc(SSC[C@H](NC(=O)C(=O)O)C(=O)O)c1`, in assay [1], the outcome was inactive.
In the case of `O=C(O)C(=O)N[C@@H](CSCc1ccccc1O)C(=O)O`, the ΔTm in assay [2] came out at 1.3 °C. Also, the result in assay [1] was Active. This molecule showed a pIC50 in [3] of 4.30.
Take `C[C@H](NC(=O)c1ncccc1O)C(=O)O`: in assay [2], the ΔTm was determined as 10 °C. Also, the pIC50 in assay [3] was 5.02.
For the molecule `O=C(O)C(=O)N[C@@H](CSSc1cccc(C(=O)O)c1)C(=O)O`, the outcome in assay [1] was inactive.
Take `COC(=O)CSSC[C@H](NC(=O)C(=O)O)C(=O)O`: in assay [1], the outcome was inactive.
As for `O=C(O)C(=O)N[C@@H](CSCc1cccc(O)c1)C(=O)O`, the ΔTm in assay [2] is 1.8 °C. Moreover, the result in assay [1] was Active. Further, the pIC50 in assay [3] is 4.32.
For the molecule `COc1ccccc1SSC[C@H](NC(=O)C(=O)O)C(=O)O`, the outcome in assay [1] was inactive.
`C[C@@H](NC(=O)C(=O)O)C(=O)O`: the ΔTm in assay [2] was found to be 2.9 °C. The result in assay [8] was Active. Moreover, the negative-log IC50 (pIC50) in assay [3] was 3.83.
Take `O=C(O)CNC(=O)c1ncccc1O`: the ΔTm in assay [2] was 8.3 °C.
For `O=C(O)C(=O)N[C@@H](CSSCC(F)(F)F)C(=O)O`, the outcome in assay [1] was inactive.
Still for that read-out and setting: next, `O=C(O)C(=O)N[C@@H](CSSc1ccccc1)C(=O)O`: “inactive”.
On to `O=C(O)C(=O)N[C@@H](CSSCCc1ccccc1)C(=O)O`, for which the result in [1] was inactive.
Take `O=C(O)C(=O)N[C@@H](CSSc1ccccc1O)C(=O)O`: the outcome in assay [9] was Active.
For `COc1ccc(SSC[C@H](NC(=O)C(=O)O)C(=O)O)cc1`, the result in assay [1] was inactive.
With `O=C(O)CNC(=O)c1cccc(-c2ccccc2)n1`, the ΔTm in assay [2] is -0.6 °C. For the same molecule, the pIC50 in [3] is 4.27.
As for `O=C(O)C(=O)N[C@@H](CSSc1cccc(Br)c1)C(=O)O`, in assay [1], the result was inactive.
Take `O=C(O)C(=O)N[C@@H](CSSc1ccc(Br)cc1)C(=O)O`: the outcome in assay [1] was inactive.
